According to ChEMBL document CHEMBL1122701, “Antiestrogens. 2. Structure-activity studies in a series of 3-aroyl-2-arylbenzo[b]thiophene derivatives leading to [6-hydroxy-2-(4-hydroxyphenyl)benzo[b]thien-3-yl] [4-[2-(1-piperidinyl)ethoxy]-phenyl]methanone hydrochloride (LY156758), a remarkably effective estrogen antagonist with only minimal …” (1984):
Where “and” joins values, the source holds several entries; their conditions need not be identical. Identical values can stand only once.

Tests used:
Rattus norvegicus [1] = organism: Rattus norvegicus; experiment: The compound was tested for uterotropic activity in immature rats(Dosage 10 ug); assay type: functional
Method in brief: (§1)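 Holtzman rats, immature (19-20 days, 40-45 g), in groups of six. Compound given subcutaneously in corn oil as a daily per-rat dose for 3 days. Rats killed on day 4 and uterine wet weight recorded to the nearest 0.1 mg.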

Rattus norvegicus [2] = organism: Rattus norvegicus; experiment: The compound was tested for anti-uterotrophic activity in immature rats(Dosage 100 ug); assay type: functional
Method in brief: (§2)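 Holtzman rats, immature (19-20 days, 40-45 g), in groups of six. Each rat received estradiol 1 µg/day sc in corn oil plus compound sc in corn oil as a daily per-rat dose, for 3 days. Rats killed on day 4. Inhibition of estradiol-driven uterine wet weight (weighed to 0.1 mg).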

Rattus norvegicus [3] = organism: Rattus norvegicus; experiment: The compound was tested for anti-uterotrophic activity in immature rats(Dosage 1000 ug); assay type: functional; method in brief: as §2
Rattus norvegicus [4] = organism: Rattus norvegicus; experiment: The compound was tested for anti-uterotrophic activity in immature rats(Dosage 10 microg); assay type: functional; method in brief: as §2
Rattus norvegicus [5] = organism: Rattus norvegicus; experiment: The compound was tested for uterotropic activity in immature rats(Dosage 100 ug); assay type: functional; method in brief: as §1
Rattus norvegicus [6] = organism: Rattus norvegicus; experiment: The compound was tested for anti-uterotrophic activity in immature rats(Dosage 1 ug); assay type: functional; method in brief: as §2
Rattus norvegicus [7] = organism: Rattus norvegicus; experiment: The compound was tested for uterotropic activity in immature rats(Dosage 1 ug); assay type: functional; method in brief: as §1
Rattus norvegicus [8] = organism: Rattus norvegicus; experiment: The compound was tested for uterotropic activity in immature rats(Dosage 1000 ug); assay type: functional; method in brief: as §1
Rattus norvegicus [9] = experiment: The compound was tested for serum prolactin level in rats at 10 mg/kg dose after peroral administration; assay type: functional, organism-based; parameters: dose 10 mg/kg
Rattus norvegicus [10] = experiment: The compound was tested for serum prolactin level in rats at 1 mg/kg dose after peroral administration; assay type: functional, organism-based; parameters: dose 1 mg/kg
Rattus norvegicus [11] = experiment: The compound was tested for serum prolactin level in rats at 1 mg/kg dose after peroral administration exp1; assay type: functional, organism-based; parameters: dose 1 mg/kg
Rattus norvegicus [12] = experiment: The compound was tested for serum LH level in rats at 1 mg/kg dose after peroral administration; assay type: functional, organism-based; parameters: dose 1 mg/kg
Rattus norvegicus [13] = organism: Rattus norvegicus; experiment: The compound was tested for uterotropic activity in immature rats(Dosage 0.1 ug); assay type: functional; method in brief: as §1
Rattus norvegicus [14] = experiment: The compound was tested for the no of tumors at 10 mg/kg dose start of the experiment after peroral administration (experiment-2); assay type: functional; settings: route oral
Method in brief: (§3)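 DMBA-induced mammary tumors in female Sprague-Dawley rats. Compound given orally twice daily in PEG-400:water (1:1) for 21 days; controls received vehicle alone. Tumors measured by caliper at start and weekly; area is largest × smallest diameter. Tumors scored as complete or partial remission, no change or progression. Mean ± SE.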

Rattus norvegicus [15] = experiment: The compound was tested for the no of tumors at 10 mg/kg dose finish of the experiment after peroral administration (experiment-I); assay type: functional; settings: route oral; method in brief: as §3
Rattus norvegicus [16] = experiment: The compound was tested for no of tumors with partial remission at 10 mg/kg dose after peroral administration (experiment-I); assay type: functional; settings: route oral; method in brief: as §3
Rattus norvegicus [17] = experiment: The compound was tested for no of tumors with complete remission at 10 mg/kg dose after peroral administration (experiment-2); assay type: functional; settings: route oral; method in brief: as §3
Rattus norvegicus [18] = experiment: The compound was tested for no of tumors with complete remission at 10 mg/kg dose after peroral administration (experiment-I); assay type: functional; settings: route oral; method in brief: as §3
Rattus norvegicus [19] = experiment: The compound was tested for the growth of mammary tumors in rats at 1 mg/kg dose after peroral administration at the end of the exp-1; assay type: functional; settings: route oral; method in brief: as §3
Rattus norvegicus [20] = experiment: The compound was tested for no of tumors without change at 1 mg/kg dose after peroral administration (experiment-I); assay type: functional; settings: route oral; method in brief: as §3
Rattus norvegicus [21] = experiment: The compound was tested for the no of tumors at 1 mg/kg dose start of the experiment after peroral administration (experiment-I); assay type: functional; settings: route oral; method in brief: as §3
Rattus norvegicus [22] = experiment: The compound was tested for no of tumors without change at 10 mg/kg dose after peroral administration (experiment-I); assay type: functional; settings: route oral; method in brief: as §3
Rattus norvegicus [23] = experiment: The compound was tested for no of tumors with complete remission at 1 mg/kg dose after peroral administration (experiment-I); assay type: functional; settings: route oral; method in brief: as §3
Rattus norvegicus [24] = experiment: The compound was tested for the % change of tumor area at 1 mg/kg dose after peroral administration (experiment-I); assay type: functional; settings: route oral; method in brief: as §3
Rattus norvegicus [25] = experiment: The compound was tested for the progression of no of tumors at 1 mg/kg dose after peroral administration (experiment-I); assay type: functional; settings: route oral; method in brief: as §3
Rattus norvegicus [26] = experiment: The compound was tested for the % change of tumor area at 10 mg/kg dose after peroral administration (experiment-2); settings: route oral
Rattus norvegicus [27] = experiment: The compound was tested for no of tumors without change at 10 mg/kg dose after peroral administration (experiment-2); assay type: functional; settings: route oral; method in brief: as §3
Rattus norvegicus [28] = experiment: The compound was tested for the no of tumors at 1 mg/kg dose finish of the experiment after peroral administration (experiment-I); assay type: functional; settings: route oral; method in brief: as §3
Rattus norvegicus [29] = experiment: The compound was tested for the no of tumors at 10 mg/kg dose finish of the experiment after peroral administration (experiment-2); assay type: functional; settings: route oral; method in brief: as §3
Rattus norvegicus [30] = experiment: The compound was tested for the progression of no of tumors at 10 mg/kg dose after peroral administration (experiment-2); assay type: functional; settings: route oral; method in brief: as §3
Rattus norvegicus [31] = experiment: The compound was tested for the no of tumors at 10 mg/kg dose start of the experiment after peroral administration (experiment-I); assay type: functional; settings: route oral; method in brief: as §3
Rattus norvegicus [32] = experiment: The compound was tested for the progression of no of tumors at 10 mg/kg dose after peroral administration (experiment-I); assay type: functional; settings: route oral; method in brief: as §3
Rattus norvegicus [33] = experiment: The compound was tested for no of tumors with partial remission at 1 mg/kg dose after peroral administration (experiment-I); assay type: functional; settings: route oral; method in brief: as §3
Rattus norvegicus [34] = experiment: The compound was tested for no of tumors with partial remission at 10 mg/kg dose after peroral administration (experiment-2); assay type: functional; settings: route oral; method in brief: as §3
Rattus norvegicus [35] = experiment: The compound was tested for the growth of mammary tumors in rats at 10 mg/kg dose after peroral administration at the end of the exp-2; assay type: functional; settings: route oral; method in brief: as §3
Rattus norvegicus [36] = experiment: The compound was tested for the growth of tumors at 10 mg/kg dose start of the experiment after peroral administration (experiment-2); assay type: functional; settings: route oral; method in brief: as §3
Rattus norvegicus [37] = experiment: The compound was tested for the growth of tumors at 10 mg/kg dose finish of the experiment after peroral administration (experiment-2); assay type: functional; settings: route oral; method in brief: as §3

CC(C)N(CCOc1ccc(C(=O)c2c(-c3ccc(O)cc3)sc3cc(O)ccc23)cc1)C(C)C
Mean uterine weight (Rattus norvegicus [1]): 50 mg
Mean uterine weight (Rattus norvegicus [2]): 69.5 mg
Mean uterine weight (Rattus norvegicus [3]): 70.2 mg
Mean uterine weight (Rattus norvegicus [4]): 58.7 mg
Mean uterine weight (Rattus norvegicus [5]): 62.1 mg
Mean uterine weight (Rattus norvegicus [6]): 60.1 mg
Mean uterine weight (Rattus norvegicus [7]): 37.3 mg
Mean uterine weight (Rattus norvegicus [8]): 60.4 mg

CCN(CC)CCOc1ccc(C(=O)c2c(-c3ccc(O)cc3)sc3cc(O)ccc23)cc1
Mean uterine weight (Rattus norvegicus [1]): 53.6 mg
Mean uterine weight (Rattus norvegicus [2]): 66.4 mg
Mean uterine weight (Rattus norvegicus [3]): 66 mg
Mean uterine weight (Rattus norvegicus [4]): 61.3 mg
Mean uterine weight (Rattus norvegicus [5]): 67.6 mg
Mean uterine weight (Rattus norvegicus [6]): 56.2 mg
Mean uterine weight (Rattus norvegicus [7]): 45.4 mg
Mean uterine weight (Rattus norvegicus [8]): 66.5 mg

O=C(c1ccc(OCCN2CCCCCC2)cc1)c1c(-c2ccc(O)cc2)sc2cc(O)ccc12
Mean uterine weight (Rattus norvegicus [1]): 46.6 mg
Mean uterine weight (Rattus norvegicus [2]): 39.7 mg
Mean uterine weight (Rattus norvegicus [3]): 36.7 mg
Mean uterine weight (Rattus norvegicus [4]): 52.7 mg
Mean uterine weight (Rattus norvegicus [5]): 43.9 mg
Mean uterine weight (Rattus norvegicus [6]): 56.3 mg
Mean uterine weight (Rattus norvegicus [7]): 52.7 mg
Mean uterine weight (Rattus norvegicus [8]): 40.1 mg

CN(C)CCOc1ccc(C(=O)c2c(-c3ccc(O)cc3)sc3cc(O)ccc23)cc1
Mean uterine weight (Rattus norvegicus [1]): 55 mg
Mean uterine weight (Rattus norvegicus [2]): 64.7 mg
Mean uterine weight (Rattus norvegicus [3]): 70.8 mg
Mean uterine weight (Rattus norvegicus [4]): 54.3 mg
Mean uterine weight (Rattus norvegicus [5]): 66 mg
Mean uterine weight (Rattus norvegicus [6]): 54.7 mg
Mean uterine weight (Rattus norvegicus [7]): 44.6 mg
Mean uterine weight (Rattus norvegicus [8]): 71.5 mg

O=C(c1ccc(OCCN2CCCCC2)cc1)c1c(-c2ccc(O)cc2)sc2cc(O)ccc12
Serum prolactin level (Rattus norvegicus [9]): 0.000711 mg/mL
Serum prolactin level (Rattus norvegicus [10]): 7.24e-05 mg/mL
Serum prolactin level (Rattus norvegicus [11]): 0.000204 mg/mL
Serum LH level (Rattus norvegicus [12]): 3.08e-05 mg/mL and 2.77e-05 mg/mL

C[C@]12CC[C@@H]3c4ccc(O)cc4CC[C@H]3[C@@H]1CC[C@@H]2O [ESTRADIOL]
Mean uterine weight (Rattus norvegicus [13]): 82.3 mg

O=C(c1ccc(OCCN2CCCC2)cc1)c1c(-c2ccc(O)cc2)sc2cc(O)ccc12 [LY-117018]
Mean uterine weight (Rattus norvegicus [1]): 46.6 mg
Mean uterine weight (Rattus norvegicus [2]): 42.7 mg
Mean uterine weight (Rattus norvegicus [3]): 36.1 mg
Mean uterine weight (Rattus norvegicus [4]): 44.5 mg
Mean uterine weight (Rattus norvegicus [5]): 43.9 mg
Mean uterine weight (Rattus norvegicus [6]): 61.7 mg
Mean uterine weight (Rattus norvegicus [7]): 55.1 mg
Mean uterine weight (Rattus norvegicus [8]): 40.7 mg

Cl.O=C(c1ccc(OCCN2CCCCC2)cc1)c1c(-c2ccc(O)cc2)sc2cc(O)ccc12 [RALOXIFENE HYDROCHLORIDE]
No. of tumours (Rattus norvegicus [14]): 9
No. of tumours (Rattus norvegicus [15]): 13
No. of tumours (Rattus norvegicus [16]): 2
No. of tumours (Rattus norvegicus [17]): 4
No. of tumours (Rattus norvegicus [18]): 1
Tumor area (Rattus norvegicus [19]): 33.3 mm**2 and <77.3 mm**2
No. of tumours (Rattus norvegicus [20]): 4
No. of tumours (Rattus norvegicus [21]): 9
No. of tumours (Rattus norvegicus [22]): 2
No. of tumours (Rattus norvegicus [23]): 1
% change tumor area (Rattus norvegicus [24]): 132% and 378%
No. of tumours (Rattus norvegicus [25]): 2
% change tumor area (Rattus norvegicus [26]): 417%
No. of tumours (Rattus norvegicus [27]): 1
No. of tumours (Rattus norvegicus [28]): 9
No. of tumours (Rattus norvegicus [29]): 5
No. of tumours (Rattus norvegicus [30]): 2
No. of tumours (Rattus norvegicus [31]): 9
No. of tumours (Rattus norvegicus [32]): 4
No. of tumours (Rattus norvegicus [33]): 2
No. of tumours (Rattus norvegicus [34]): 2

O=C(c1ccc(OCCN2CCCCC2)cc1)c1c(-c2ccc(O)cc2)sc2cc(O)ccc12 [RALOXIFENE]
Mean uterine weight (Rattus norvegicus [1]): 42.2 mg
Mean uterine weight (Rattus norvegicus [2]): 32.5 mg
Mean uterine weight (Rattus norvegicus [3]): 28.9 mg
Mean uterine weight (Rattus norvegicus [4]): 36.7 mg
Mean uterine weight (Rattus norvegicus [5]): 42.7 mg
Mean uterine weight (Rattus norvegicus [6]): 48.7 mg
Mean uterine weight (Rattus norvegicus [7]): 48.6 mg
Mean uterine weight (Rattus norvegicus [8]): 35.4 mg

CC/C(=C(\c1ccccc1)c1ccc(OCCN(C)C)cc1)c1ccccc1 [TAMOXIFEN]
Serum prolactin level (Rattus norvegicus [9]): 0.000126 mg/mL
No. of tumours (Rattus norvegicus [17]): 3
Mean uterine weight (Rattus norvegicus [1]): 64.8 mg
Mean uterine weight (Rattus norvegicus [2]): 72.1 mg
Mean uterine weight (Rattus norvegicus [3]): 74.1 mg
Mean uterine weight (Rattus norvegicus [4]): 62.1 mg
Tumor area (Rattus norvegicus [35]): 43.4 mm**2 and <46.4 mm**2
Mean uterine weight (Rattus norvegicus [5]): 65.6 mg
% change tumor area (Rattus norvegicus [26]): 7
No. of tumours (Rattus norvegicus [36]): 11
Mean uterine weight (Rattus norvegicus [6]): 64.1 mg
No. of tumours (Rattus norvegicus [27]): 2
No. of tumours (Rattus norvegicus [37]): 7
Mean uterine weight (Rattus norvegicus [7]): 38.9 mg
No. of tumours (Rattus norvegicus [30]): 3
Mean uterine weight (Rattus norvegicus [8]): 70.1 mg
No. of tumours (Rattus norvegicus [34]): 3
